Data on 13 compounds can be found in ChEMBL document CHEMBL1800036, “A novel HDAC inhibitor with a hydroxy-pyrimidine scaffold” (Bioorg Med Chem Lett, 2011).

One assay deals with Histone deacetylase 3 (Homo sapiens, UniProt O15379). Put plainly: Inhibition of recombinant HDAC3 assessed as inhibition of fluorogenic aminocoumarin release from substrate by trypsin-coupled biochemical assay. Put shortly: (§1)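 Trypsin-coupled fluorogenic assay. Substrate is an acetylated lysine tripeptide amide-linked to aminocoumarin (AMC). HDAC deacetylation allows trypsin to release AMC, and the fluorescence increase is read. Compound was tested at various concentrations and normalized to a DMSO control. IC50 was derived by non-linear regression fit.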

The target in another assay is Histone deacetylase 2 (Homo sapiens, UniProt Q92769). Nature of the assay: Inhibition of recombinant HDAC2 assessed as inhibition of fluorogenic aminocoumarin release from substrate by trypsin-coupled biochemical assay.
Assay [1] has as its target T1, Protein deacetylase HDAC6 (Homo sapiens, UniProt Q9UBN7).
T1 sequence (Q9UBN7 whole entry): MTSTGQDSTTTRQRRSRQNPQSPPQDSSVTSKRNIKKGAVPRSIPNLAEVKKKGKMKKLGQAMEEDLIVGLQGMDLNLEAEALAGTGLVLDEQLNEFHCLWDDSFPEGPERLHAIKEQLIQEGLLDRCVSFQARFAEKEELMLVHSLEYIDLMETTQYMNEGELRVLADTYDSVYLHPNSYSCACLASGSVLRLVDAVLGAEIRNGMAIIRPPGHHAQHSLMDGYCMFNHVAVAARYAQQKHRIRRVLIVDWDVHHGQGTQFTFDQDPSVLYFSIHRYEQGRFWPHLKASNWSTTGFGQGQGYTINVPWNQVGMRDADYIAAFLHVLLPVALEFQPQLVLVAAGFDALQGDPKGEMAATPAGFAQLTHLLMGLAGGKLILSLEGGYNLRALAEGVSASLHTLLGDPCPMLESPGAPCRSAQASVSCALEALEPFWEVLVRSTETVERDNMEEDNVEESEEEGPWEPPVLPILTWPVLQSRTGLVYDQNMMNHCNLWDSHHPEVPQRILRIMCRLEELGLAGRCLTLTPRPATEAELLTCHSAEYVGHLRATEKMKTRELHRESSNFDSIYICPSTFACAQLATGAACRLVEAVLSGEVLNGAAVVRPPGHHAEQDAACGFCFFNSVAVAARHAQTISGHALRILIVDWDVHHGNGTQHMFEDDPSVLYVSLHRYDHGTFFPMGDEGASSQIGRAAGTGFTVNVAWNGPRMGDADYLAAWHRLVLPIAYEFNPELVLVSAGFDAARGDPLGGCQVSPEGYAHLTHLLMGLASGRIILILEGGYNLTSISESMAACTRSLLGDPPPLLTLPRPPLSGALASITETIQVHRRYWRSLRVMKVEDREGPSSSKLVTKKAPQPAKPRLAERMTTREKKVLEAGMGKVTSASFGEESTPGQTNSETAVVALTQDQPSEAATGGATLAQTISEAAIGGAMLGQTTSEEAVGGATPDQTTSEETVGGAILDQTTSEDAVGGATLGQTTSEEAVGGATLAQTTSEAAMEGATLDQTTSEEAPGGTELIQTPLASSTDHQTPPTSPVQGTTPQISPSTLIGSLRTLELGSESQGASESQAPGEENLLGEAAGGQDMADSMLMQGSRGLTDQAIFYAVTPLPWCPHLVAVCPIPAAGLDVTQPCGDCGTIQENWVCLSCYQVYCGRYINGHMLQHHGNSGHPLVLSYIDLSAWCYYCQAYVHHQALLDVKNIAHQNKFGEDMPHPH
Nature of the assay: Inhibition of recombinant HDAC6 assessed as inhibition of fluorogenic aminocoumarin release from substrate by trypsin-coupled biochemical assay. The essentials: as §1

Another assay concerns the target T2, Histone deacetylase 7 (Homo sapiens, UniProt Q8WUI4).
T2 sequence (Q8WUI4 whole entry): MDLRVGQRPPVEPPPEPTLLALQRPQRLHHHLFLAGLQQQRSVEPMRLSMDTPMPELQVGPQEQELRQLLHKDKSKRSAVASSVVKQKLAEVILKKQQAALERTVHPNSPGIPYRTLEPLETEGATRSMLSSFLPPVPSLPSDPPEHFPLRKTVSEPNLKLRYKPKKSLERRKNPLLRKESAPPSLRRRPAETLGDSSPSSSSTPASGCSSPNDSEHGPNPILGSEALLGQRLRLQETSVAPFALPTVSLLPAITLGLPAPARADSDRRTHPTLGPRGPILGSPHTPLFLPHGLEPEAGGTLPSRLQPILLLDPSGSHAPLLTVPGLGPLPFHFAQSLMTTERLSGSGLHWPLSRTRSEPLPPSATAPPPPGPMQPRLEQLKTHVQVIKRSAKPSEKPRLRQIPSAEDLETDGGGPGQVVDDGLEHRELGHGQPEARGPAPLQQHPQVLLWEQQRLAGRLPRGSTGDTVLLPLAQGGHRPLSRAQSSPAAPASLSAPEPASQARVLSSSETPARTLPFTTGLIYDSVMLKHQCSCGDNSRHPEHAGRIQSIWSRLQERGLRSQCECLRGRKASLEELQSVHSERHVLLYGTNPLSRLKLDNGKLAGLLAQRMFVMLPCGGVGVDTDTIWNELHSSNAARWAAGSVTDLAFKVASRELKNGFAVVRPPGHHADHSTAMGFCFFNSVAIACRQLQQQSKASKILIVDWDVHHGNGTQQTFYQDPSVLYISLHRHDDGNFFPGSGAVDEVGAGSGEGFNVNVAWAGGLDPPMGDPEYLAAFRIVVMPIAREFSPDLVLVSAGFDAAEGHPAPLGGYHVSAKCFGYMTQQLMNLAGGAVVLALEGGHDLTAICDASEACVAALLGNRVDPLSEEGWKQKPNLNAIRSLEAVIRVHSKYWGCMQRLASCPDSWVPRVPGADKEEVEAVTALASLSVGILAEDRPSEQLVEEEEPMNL
Put plainly: Inhibition of recombinant HDAC7 assessed as inhibition of fluorogenic aminocoumarin release from substrate by trypsin-coupled biochemical assay.

For another assay, the target named is Histone deacetylase 9 (Homo sapiens, UniProt Q9UKV0). Put plainly: Inhibition of recombinant HDAC9 assessed as inhibition of fluorogenic aminocoumarin release from substrate by trypsin-coupled biochemical assay. The essentials: as §1
A further assay has as its target Histone deacetylase 5 (Homo sapiens, UniProt Q9UQL6). Nature of the assay: Inhibition of recombinant HDAC5 assessed as inhibition of fluorogenic aminocoumarin release from substrate by trypsin-coupled biochemical assay. The essentials:
as §1

The target in a further assay is Histone deacetylase 1 (Homo sapiens, UniProt Q13547). Nature of the assay: Inhibition of recombinant HDAC1 assessed as inhibition of fluorogenic aminocoumarin release from substrate by trypsin-coupled biochemical assay. Put shortly: as §1
In another assay the target is T3, Histone deacetylase 8 (Homo sapiens, UniProt Q9BY41).
T3 sequence (Q9BY41 whole entry): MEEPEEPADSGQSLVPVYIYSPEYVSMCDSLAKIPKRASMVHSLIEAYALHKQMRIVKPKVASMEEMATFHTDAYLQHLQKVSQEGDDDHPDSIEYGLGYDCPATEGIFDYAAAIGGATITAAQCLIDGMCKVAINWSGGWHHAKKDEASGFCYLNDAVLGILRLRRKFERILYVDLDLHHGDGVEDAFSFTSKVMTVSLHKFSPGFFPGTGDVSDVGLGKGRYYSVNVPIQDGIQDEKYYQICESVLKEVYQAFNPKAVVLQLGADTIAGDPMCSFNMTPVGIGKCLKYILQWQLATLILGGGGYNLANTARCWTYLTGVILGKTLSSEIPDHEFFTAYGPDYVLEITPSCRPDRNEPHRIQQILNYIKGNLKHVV
Put plainly: Inhibition of recombinant HDAC8 assessed as inhibition of fluorogenic aminocoumarin release from substrate by trypsin-coupled biochemical assay. Put shortly:
as §1

A further assay addresses Histone deacetylase 4 (Homo sapiens, UniProt P56524). Nature of the assay: Inhibition of recombinant HDAC4 assessed as inhibition of fluorogenic aminocoumarin release from substrate by trypsin-coupled biochemical assay. Put shortly: as §1

Each structure is given as a SMILES string. Where only a bound is given, the exact number is not on record here.

Chain of Histone deacetylase 9 (Q9UKV0 whole entry): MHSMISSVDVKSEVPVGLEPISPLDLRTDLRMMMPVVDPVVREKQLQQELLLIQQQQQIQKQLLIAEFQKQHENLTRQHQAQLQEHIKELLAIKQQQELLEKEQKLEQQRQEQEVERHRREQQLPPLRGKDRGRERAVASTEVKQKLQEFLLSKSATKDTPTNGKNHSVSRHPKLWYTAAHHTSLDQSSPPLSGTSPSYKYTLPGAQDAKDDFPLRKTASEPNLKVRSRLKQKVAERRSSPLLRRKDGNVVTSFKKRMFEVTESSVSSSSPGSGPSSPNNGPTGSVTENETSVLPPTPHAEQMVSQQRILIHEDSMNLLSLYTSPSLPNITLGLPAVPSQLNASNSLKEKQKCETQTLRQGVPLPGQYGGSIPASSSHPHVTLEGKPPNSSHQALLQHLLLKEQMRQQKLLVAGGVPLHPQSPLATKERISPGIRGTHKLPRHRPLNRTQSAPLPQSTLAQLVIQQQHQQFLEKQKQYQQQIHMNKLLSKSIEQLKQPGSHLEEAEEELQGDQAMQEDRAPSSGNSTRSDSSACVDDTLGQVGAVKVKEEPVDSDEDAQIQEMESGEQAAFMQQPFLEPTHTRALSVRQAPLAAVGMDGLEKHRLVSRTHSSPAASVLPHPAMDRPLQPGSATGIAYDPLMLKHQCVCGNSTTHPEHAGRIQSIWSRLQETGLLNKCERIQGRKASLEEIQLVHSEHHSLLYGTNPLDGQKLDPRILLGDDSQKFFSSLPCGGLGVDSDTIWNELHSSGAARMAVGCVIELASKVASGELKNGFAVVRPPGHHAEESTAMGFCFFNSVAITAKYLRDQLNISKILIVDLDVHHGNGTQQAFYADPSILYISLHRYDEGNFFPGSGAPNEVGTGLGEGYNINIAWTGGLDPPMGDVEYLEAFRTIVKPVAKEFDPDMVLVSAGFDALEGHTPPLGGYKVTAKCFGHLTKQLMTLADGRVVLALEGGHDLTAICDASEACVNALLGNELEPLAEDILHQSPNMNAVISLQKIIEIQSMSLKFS
Chain of Histone deacetylase 1 (Q13547 whole entry): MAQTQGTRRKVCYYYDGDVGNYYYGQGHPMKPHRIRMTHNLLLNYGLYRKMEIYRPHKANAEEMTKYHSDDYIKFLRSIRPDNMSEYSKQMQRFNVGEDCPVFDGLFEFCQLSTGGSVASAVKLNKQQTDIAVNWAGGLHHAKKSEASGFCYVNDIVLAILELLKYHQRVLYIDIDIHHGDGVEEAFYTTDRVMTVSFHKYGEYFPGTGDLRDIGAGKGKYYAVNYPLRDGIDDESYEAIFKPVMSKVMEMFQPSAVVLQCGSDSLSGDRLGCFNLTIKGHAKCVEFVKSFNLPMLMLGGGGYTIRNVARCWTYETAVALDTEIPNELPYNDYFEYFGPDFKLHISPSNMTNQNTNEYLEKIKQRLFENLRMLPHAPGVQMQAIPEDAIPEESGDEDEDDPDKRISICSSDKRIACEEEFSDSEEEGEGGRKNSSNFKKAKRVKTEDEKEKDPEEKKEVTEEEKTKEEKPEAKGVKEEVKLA
Chain of Histone deacetylase 3 (O15379 whole entry): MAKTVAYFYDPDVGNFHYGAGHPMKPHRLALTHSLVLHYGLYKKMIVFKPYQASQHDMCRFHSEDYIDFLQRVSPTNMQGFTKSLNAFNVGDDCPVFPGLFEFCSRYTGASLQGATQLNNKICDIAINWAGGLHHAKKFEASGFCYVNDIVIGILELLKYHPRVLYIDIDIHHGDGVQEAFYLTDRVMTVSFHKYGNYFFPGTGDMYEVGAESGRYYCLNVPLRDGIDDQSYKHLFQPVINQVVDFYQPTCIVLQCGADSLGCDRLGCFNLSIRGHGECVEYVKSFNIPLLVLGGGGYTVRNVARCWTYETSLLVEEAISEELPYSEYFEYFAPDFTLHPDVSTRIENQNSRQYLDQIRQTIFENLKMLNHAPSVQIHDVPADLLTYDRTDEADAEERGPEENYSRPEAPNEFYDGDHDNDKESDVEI
Chain of Histone deacetylase 2 (Q92769 whole entry): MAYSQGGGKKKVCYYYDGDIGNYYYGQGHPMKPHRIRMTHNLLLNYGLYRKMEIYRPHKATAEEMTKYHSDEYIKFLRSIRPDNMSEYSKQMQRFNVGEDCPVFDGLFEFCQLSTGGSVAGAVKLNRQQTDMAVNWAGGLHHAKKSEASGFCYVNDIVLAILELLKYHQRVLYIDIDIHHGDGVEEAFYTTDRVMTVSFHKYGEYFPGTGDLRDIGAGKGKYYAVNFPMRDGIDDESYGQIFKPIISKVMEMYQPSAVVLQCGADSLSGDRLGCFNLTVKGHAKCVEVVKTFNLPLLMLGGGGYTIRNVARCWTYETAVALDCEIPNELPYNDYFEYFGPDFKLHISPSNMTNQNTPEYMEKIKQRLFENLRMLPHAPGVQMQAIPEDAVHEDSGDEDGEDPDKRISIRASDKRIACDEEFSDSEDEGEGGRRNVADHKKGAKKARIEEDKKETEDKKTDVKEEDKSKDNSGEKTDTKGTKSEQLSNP
Chain of Histone deacetylase 5 (Q9UQL6 whole entry): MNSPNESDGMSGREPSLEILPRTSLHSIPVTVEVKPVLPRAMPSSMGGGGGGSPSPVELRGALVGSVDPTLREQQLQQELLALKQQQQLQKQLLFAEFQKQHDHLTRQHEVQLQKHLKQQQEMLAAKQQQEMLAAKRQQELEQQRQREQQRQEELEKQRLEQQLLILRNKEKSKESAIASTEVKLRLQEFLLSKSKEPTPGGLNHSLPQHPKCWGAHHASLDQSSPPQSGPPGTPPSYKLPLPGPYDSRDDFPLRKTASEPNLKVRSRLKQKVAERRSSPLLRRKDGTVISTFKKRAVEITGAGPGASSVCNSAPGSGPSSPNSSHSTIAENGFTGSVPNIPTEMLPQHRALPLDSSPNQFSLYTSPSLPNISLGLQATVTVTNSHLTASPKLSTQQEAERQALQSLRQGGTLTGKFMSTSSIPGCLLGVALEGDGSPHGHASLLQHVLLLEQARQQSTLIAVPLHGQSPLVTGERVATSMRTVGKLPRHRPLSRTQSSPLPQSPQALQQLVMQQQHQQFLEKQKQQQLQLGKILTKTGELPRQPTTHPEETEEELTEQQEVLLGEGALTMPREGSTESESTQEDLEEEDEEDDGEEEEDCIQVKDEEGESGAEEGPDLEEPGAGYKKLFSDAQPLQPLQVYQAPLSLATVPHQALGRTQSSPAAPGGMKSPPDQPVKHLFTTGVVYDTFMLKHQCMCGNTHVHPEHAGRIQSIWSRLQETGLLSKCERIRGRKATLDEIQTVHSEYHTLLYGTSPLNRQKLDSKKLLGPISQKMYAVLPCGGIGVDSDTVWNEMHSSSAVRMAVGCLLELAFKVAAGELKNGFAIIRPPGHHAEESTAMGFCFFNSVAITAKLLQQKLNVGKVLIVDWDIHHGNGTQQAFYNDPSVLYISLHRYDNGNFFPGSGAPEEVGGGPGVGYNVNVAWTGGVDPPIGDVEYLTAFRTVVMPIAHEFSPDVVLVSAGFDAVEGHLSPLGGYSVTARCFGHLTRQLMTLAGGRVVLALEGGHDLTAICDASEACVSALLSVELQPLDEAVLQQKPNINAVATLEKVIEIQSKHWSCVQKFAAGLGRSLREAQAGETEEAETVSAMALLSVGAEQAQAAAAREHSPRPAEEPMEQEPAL
Chain of Histone deacetylase 4 (P56524 whole entry): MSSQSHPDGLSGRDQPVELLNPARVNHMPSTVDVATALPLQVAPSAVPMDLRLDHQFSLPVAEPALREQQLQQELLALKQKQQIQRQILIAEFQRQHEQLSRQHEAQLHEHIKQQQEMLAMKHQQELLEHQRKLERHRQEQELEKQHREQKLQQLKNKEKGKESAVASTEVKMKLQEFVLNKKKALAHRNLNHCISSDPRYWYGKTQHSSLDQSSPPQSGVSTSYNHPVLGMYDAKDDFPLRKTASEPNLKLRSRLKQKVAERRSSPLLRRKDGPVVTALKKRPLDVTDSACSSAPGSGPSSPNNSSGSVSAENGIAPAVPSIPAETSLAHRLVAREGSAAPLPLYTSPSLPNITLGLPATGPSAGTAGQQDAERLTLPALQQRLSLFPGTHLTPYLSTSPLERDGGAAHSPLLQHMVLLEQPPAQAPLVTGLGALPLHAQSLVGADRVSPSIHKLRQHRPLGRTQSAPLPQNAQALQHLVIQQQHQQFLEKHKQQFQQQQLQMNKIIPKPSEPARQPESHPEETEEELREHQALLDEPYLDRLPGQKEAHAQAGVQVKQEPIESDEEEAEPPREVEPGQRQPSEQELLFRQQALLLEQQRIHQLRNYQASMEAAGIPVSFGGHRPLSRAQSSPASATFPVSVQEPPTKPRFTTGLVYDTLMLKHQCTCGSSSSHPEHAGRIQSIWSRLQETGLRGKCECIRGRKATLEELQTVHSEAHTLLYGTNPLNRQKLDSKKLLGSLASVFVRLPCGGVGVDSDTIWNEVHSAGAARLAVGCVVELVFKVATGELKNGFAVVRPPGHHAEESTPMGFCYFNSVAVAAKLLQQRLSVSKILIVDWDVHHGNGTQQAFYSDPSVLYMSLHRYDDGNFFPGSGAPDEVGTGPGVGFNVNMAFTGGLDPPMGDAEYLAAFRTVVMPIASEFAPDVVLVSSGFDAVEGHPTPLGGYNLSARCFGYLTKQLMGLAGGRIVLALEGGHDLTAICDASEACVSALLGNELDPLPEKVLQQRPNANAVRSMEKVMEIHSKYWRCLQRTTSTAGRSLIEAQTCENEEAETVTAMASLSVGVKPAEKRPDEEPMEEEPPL

As usually defined, the IC50 is the concentration at which inhibition is half-maximal. On to `Cc1cc(=O)[nH]c(SCC(=O)c2ccc(NC(=O)c3ccccc3)cc2)n1`, for which the concentration for half-maximal inhibition (IC50) is greater than 100 µM on Histone deacetylase 3; greater than 100 µM on Histone deacetylase 2; 10.8 µM in [1]; greater than 100 µM at Histone deacetylase 7; greater than 100 µM at Histone deacetylase 9; greater than 100 µM on Histone deacetylase 5. Also, the half-maximal inhibitory concentration (IC50) on Histone deacetylase 1, on Histone deacetylase 8 and on Histone deacetylase 4 was greater than 100 µM throughout.
For the compound `COc1cc(C)nc(SCC(=O)c2ccc(NC(C)=O)cc2)n1`, the IC50 (at Histone deacetylase 3; on Histone deacetylase 2; in assay [1]; at Histone deacetylase 7; at Histone deacetylase 9; on Histone deacetylase 5) was greater than 100 µM each time. The IC50 on Histone deacetylase 1, on Histone deacetylase 8 and at Histone deacetylase 4 was greater than 100 µM in each case.
Consider `Cc1cc(O)nc(SCC(=O)NCCc2ccccc2)n1`, for which the 50% inhibitory concentration (IC50) (on Histone deacetylase 3; at Histone deacetylase 2; in assay [1]; on Histone deacetylase 7; at Histone deacetylase 9; at Histone deacetylase 5) was greater than 100 µM each time. Further, the IC50 at Histone deacetylase 1, on Histone deacetylase 8 and at Histone deacetylase 4 was greater than 100 µM each time.
Turning to `COC(=O)CSc1nc(C)cc(=O)[nH]1`, the IC50 (at Histone deacetylase 3; at Histone deacetylase 2; in [1]; on Histone deacetylase 7; on Histone deacetylase 9; on Histone deacetylase 5) was greater than 100 µM in each case. For the same compound, the IC50 at Histone deacetylase 1, at Histone deacetylase 8 and on Histone deacetylase 4 was greater than 100 µM throughout.
With `CC(=O)Nc1ccc(C(=O)COc2cc(C)cc(=O)[nH]2)cc1`, the IC50 (at Histone deacetylase 3; at Histone deacetylase 2; in assay [1]; at Histone deacetylase 7; on Histone deacetylase 9; on Histone deacetylase 5) was greater than 100 µM each time. Moreover, the IC50 at Histone deacetylase 1, at Histone deacetylase 8 and at Histone deacetylase 4 was greater than 100 µM in each case.
As for `Cc1cc(O)nc(SCC(=O)c2cccs2)n1`, the IC50 on Histone deacetylase 3 is greater than 100 µM; on Histone deacetylase 2, greater than 100 µM; in assay [1] it was 24.8 µM; on Histone deacetylase 7 it was greater than 100 µM; on Histone deacetylase 9 it was greater than 100 µM; on Histone deacetylase 5 it was greater than 100 µM. For the same compound, the IC50 on Histone deacetylase 1, at Histone deacetylase 8 and at Histone deacetylase 4 was greater than 100 µM throughout.
Take `CC(=O)Nc1ccc(C(=O)CSc2cccc(O)c2)cc1`: the IC50 (on Histone deacetylase 3; on Histone deacetylase 2; in assay [1]; at Histone deacetylase 7; at Histone deacetylase 9; on Histone deacetylase 5) was greater than 100 µM throughout. For the same compound, the 50% inhibitory concentration (IC50) on Histone deacetylase 1, at Histone deacetylase 8 and on Histone deacetylase 4 was greater than 100 µM throughout.
Consider `CC(=O)N(C)c1ccc(C(=O)CSc2nc(C)cc(O)n2)cc1`, for which the IC50 (on Histone deacetylase 3; on Histone deacetylase 2; in assay [1]; on Histone deacetylase 7; at Histone deacetylase 9; at Histone deacetylase 5) was greater than 100 µM throughout. Moreover, the IC50 on Histone deacetylase 1, at Histone deacetylase 8 and at Histone deacetylase 4 was greater than 100 µM in each case.
With `Cc1cc(=O)[nH]c(SCC(=O)NCCCCc2ccccc2)n1`, the IC50 (at Histone deacetylase 3; at Histone deacetylase 2; in [1]; on Histone deacetylase 7; at Histone deacetylase 9; on Histone deacetylase 5) was greater than 100 µM in each case. The IC50 at Histone deacetylase 1, on Histone deacetylase 8 and on Histone deacetylase 4 was greater than 100 µM in each case.
As for `Cc1cc(O)nc(SCC(=O)C(C)(C)C)n1`, the IC50 (on Histone deacetylase 3; on Histone deacetylase 2; in [1]; on Histone deacetylase 7; at Histone deacetylase 9; at Histone deacetylase 5) was greater than 100 µM throughout. Besides, the IC50 on Histone deacetylase 1, at Histone deacetylase 8 and on Histone deacetylase 4 was greater than 100 µM throughout.
As for `CC(=O)Nc1ccc(C(=O)CSc2nccc(C)n2)cc1`, the half-inhibitory concentration (IC50) (on Histone deacetylase 3; on Histone deacetylase 2; in [1]; at Histone deacetylase 7; on Histone deacetylase 9; at Histone deacetylase 5) was greater than 100 µM in each case. The IC50 at Histone deacetylase 1, at Histone deacetylase 8 and at Histone deacetylase 4 was greater than 100 µM throughout.
As for `CC(=O)Nc1ccc(C(=O)COc2nc(C)cc(O)n2)cc1`, the IC50 on Histone deacetylase 3 is greater than 100 µM; on Histone deacetylase 2, greater than 100 µM; in assay [1], 88 µM; at Histone deacetylase 9, 11.7 µM; on Histone deacetylase 5 it was 16.7 µM; on Histone deacetylase 1 it was greater than 100 µM. Moreover, the IC50 on Histone deacetylase 8 is greater than 100 µM; on Histone deacetylase 4, 54.2 µM.
Turning to `CC(=O)Nc1ccc(C(=O)CSc2nc(C)cc(C)n2)cc1`, the half-maximal inhibitory concentration (IC50) (at Histone deacetylase 3; at Histone deacetylase 2; in [1]; on Histone deacetylase 7; on Histone deacetylase 9; on Histone deacetylase 5) was greater than 100 µM in each case. The IC50 on Histone deacetylase 1, on Histone deacetylase 8 and at Histone deacetylase 4 was greater than 100 µM in each case.
